Assays:
[1] = AUC (0 to infinity) in Sprague-Dawley rat at 5 mg/kg, iv measured up to 72 hrs by LC/MS analysis; assay type: ADME, organism-based; parameters: dose 5 mg/kg, time infinity, route intravenous; conditions: in vivo
In short: (§1)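 Male Sprague-Dawley rats, 4–6 weeks old, acclimatised 1 week, were dosed iv at 5 mg/kg or by oral gavage at 25 mg/kg. Vehicle was 2% DMSO, 4% EtOH, 4% castor oil, 90% H2O. Blood was drawn by orbital sinus puncture from 2 min to 72 h into heparinized tubes. Plasma was assayed by LC/MS with propranolol as internal standard. Three animals per group.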

[2] = Half life in Sprague-Dawley rat at 5 mg/kg, iv measured up to 72 hrs by LC/MS analysis; assay type: ADME, organism-based; conditions: in vivo; in short: as §1
Rattus norvegicus = assay: Apparent clearance in Sprague-Dawley rat at 25 mg/kg administered via oral gavage measured up to 72 hrs by LC/MS analysis; assay type: ADME, organism-based; conditions: in vivo, iv, 5 mg/kg, in the assay text read “5 mg/kg administered intravenously” for “25 mg/kg administered via oral gavage”; in short: as §1
[3] = target: Receptor-type tyrosine-protein kinase FLT3 (Homo sapiens, UniProt P36888); assay: Inhibition of recombinant human His-tagged FLT3 (564 to 958 residues) expressed in baculovirus using poly (Glu,Tyr) as substrate after 2 hrs by PK-Light ATP assay
Sequence of Receptor-type tyrosine-protein kinase FLT3 (P36888 whole entry, the tested form may be a part): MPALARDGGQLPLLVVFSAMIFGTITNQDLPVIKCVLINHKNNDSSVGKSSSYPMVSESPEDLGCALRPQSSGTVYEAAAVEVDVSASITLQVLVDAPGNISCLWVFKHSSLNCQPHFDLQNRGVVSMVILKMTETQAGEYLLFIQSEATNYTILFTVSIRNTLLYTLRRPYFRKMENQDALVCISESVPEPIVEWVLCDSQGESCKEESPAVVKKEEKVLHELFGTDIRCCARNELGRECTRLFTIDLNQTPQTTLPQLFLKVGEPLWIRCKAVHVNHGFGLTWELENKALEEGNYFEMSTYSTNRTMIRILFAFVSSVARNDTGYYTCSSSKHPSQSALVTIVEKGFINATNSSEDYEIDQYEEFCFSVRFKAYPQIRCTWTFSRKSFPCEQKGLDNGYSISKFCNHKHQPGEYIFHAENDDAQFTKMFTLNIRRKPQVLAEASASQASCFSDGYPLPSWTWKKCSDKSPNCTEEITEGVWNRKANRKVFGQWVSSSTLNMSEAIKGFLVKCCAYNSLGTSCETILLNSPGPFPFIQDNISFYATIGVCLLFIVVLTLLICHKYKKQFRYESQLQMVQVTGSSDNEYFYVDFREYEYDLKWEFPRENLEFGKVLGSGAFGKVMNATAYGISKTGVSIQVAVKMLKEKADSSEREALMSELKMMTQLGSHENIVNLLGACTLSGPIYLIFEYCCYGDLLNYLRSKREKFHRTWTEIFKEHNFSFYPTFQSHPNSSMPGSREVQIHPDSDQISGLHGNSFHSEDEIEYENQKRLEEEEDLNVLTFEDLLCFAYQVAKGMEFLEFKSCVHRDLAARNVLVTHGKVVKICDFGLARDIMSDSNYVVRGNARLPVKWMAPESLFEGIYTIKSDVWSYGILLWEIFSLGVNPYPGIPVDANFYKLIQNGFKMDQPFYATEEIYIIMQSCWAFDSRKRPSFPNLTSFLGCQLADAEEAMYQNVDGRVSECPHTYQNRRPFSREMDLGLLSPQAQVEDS

[4] = target: Cytoplasmic tyrosine-protein kinase BMX (Homo sapiens) (UniProt P51813); assay: Inhibition of recombinant human BMX (M1 to H675 residues) expressed in bacterial expression system at 100 nM by KINOMEscan assay relative to control
Sequence of Cytoplasmic tyrosine-protein kinase BMX (Homo sapiens) (P51813 whole entry, the tested form may be a part): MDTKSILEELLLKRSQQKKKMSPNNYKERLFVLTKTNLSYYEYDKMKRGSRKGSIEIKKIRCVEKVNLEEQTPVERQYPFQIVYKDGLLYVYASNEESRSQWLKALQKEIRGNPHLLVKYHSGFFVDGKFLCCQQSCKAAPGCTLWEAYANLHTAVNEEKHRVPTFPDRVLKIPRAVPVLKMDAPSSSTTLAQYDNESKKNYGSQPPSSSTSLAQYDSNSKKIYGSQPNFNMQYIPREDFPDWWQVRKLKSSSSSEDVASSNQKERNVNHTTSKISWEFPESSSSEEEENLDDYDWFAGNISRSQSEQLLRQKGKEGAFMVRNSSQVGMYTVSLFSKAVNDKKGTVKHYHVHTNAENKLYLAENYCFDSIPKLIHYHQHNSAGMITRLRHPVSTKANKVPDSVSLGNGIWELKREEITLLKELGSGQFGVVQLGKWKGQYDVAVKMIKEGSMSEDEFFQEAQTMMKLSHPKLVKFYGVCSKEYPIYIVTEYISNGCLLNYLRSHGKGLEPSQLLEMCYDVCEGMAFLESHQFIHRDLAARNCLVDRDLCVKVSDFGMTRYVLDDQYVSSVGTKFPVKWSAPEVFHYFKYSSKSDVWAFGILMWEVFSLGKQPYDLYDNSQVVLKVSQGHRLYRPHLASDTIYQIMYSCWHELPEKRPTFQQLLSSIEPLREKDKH

[5] = target: Tyrosine-protein kinase Lyn (Homo sapiens) (UniProt P07948); assay: Inhibition of recombinant human LYN-B expressed in bacterial expression system at 100 nM by KINOMEscan assay relative to control
Sequence of Tyrosine-protein kinase Lyn (Homo sapiens) (P07948 2-512 limits assumed): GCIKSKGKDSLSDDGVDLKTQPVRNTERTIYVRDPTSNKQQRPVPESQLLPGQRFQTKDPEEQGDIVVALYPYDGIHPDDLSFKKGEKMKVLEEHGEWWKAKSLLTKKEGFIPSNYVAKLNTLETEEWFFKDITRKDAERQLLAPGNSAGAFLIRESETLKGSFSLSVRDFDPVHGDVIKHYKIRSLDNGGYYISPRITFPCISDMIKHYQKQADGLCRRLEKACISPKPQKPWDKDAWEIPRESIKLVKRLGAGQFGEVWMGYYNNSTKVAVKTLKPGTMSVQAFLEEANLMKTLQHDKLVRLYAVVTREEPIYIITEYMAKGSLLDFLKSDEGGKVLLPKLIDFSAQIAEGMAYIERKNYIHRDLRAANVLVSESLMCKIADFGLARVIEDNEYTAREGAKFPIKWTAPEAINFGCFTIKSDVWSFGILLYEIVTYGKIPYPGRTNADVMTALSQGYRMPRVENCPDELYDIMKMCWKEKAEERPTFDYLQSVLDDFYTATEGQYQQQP

[6] = target: T1, Macrophage colony-stimulating factor 1 receptor (Mus musculus) (UniProt P09581); assay: Inhibition of CSF1R phosphorylation in mouse RAW264.7 cells at 80 nM preincubated for 6 hrs followed by CSF1 stimulation for 20 mins by Western blot analysis relative to control; assay type: cell-based
T1 sequence (whole entry): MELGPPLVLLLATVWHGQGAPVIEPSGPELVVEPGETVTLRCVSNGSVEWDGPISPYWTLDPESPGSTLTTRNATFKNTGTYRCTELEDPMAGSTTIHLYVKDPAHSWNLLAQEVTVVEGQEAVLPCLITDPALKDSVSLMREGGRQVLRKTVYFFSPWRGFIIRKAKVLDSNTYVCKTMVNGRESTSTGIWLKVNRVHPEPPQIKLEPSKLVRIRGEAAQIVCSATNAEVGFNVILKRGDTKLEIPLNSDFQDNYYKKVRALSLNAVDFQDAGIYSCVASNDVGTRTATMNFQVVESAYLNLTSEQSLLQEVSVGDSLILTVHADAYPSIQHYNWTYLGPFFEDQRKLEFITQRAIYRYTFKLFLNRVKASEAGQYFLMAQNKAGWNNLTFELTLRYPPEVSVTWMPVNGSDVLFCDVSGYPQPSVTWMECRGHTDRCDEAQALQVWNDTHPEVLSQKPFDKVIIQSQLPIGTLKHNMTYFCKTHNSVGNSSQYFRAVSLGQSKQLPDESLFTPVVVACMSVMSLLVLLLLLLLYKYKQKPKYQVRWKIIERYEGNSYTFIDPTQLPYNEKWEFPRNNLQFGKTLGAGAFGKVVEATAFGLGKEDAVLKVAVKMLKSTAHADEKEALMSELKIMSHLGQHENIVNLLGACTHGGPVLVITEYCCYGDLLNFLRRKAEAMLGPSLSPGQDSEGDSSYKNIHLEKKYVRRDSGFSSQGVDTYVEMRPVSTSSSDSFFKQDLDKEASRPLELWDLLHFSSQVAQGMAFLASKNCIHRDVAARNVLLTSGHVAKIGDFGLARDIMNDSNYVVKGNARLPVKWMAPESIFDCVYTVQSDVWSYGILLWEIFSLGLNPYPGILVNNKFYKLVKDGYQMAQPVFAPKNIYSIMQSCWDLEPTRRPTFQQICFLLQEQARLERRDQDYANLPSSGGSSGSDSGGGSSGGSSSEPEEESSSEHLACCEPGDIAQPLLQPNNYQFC
In short: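 RAW264.7 cells were seeded, incubated overnight and treated 6 h with graded compound concentrations, then stimulated 20 min with CSF-1 (50 ng/mL). Lysates were run on 8−12% SDS-PAGE and immunoblotted for p-CSF1R (Tyr723), CSF1R, p-AKT, AKT and GAPDH. Bands were quantified and normalized to GAPDH. Mean ± SEM of at least three experiments.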

RAW264.7 = assay: Downregulation of VEGFA mRNA expression in mouse RAW264.7 cells after 48 hrs by qRT-PCR analysis relative to DMSO; assay type: functional, cell-based
In short: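 RAW264.7 macrophages were treated 48 h with compound at 0.08, 0.4 or 2.0 μM, or DMSO vehicle. Total RNA was extracted with TRIzol and transcripts were quantified by qRT-PCR using gene-specific primers. Run three times, each in triplicate.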

Homo sapiens [7] = organism: Homo sapiens; assay: Selectivity ratio of IC50 for recombinant cytoplasmic human GST-tagged PDGFRalpha expressed in baculovirus to IC50 for recombinant human His-tagged CSF1R cytoplasmic domain (538 to 910 residues) expressed in baculovirus
Homo sapiens [8] = organism: Homo sapiens; assay: Selectivity ratio of IC50 for recombinant human PDGFRbeta expressed in baculovirus to IC50 for recombinant human His-tagged CSF1R cytoplasmic domain (538 to 910 residues) expressed in baculovirus

AUC(0-inf) [1]: 2910 ng·h/mL
half-life [2]: 1.08 h
CL(app) (Rattus norvegicus): 28.8 mL/min/kg
IC50 [3]: 37 nM
inhibition [4]: > 90%
inhibition [5]: > 90%
inhibition [6]: 50%
Ratio IC50 (Homo sapiens [7]): 10 to 35
Ratio IC50 (Homo sapiens [8]): 10 to 35
Compound: CCC(=O)N1CC[C@H](N2C(=O)N(c3cc(OC)ccc3Cl)Cc3cnc(Nc4ccc(N5CCN(C6COC6)CC5)c(C)c4)nc32)C1
Activity (RAW264.7): Dose-dependent effect

From ChEMBL document CHEMBL4033795, “Design, Synthesis, and Structure-Activity Relationship Study of 2-Oxo-3,4-dihydropyrimido[4,5- d]pyrimidines as New Colony Stimulating Factor 1 Receptor (CSF1R) Kinase Inhibitors” (J Med Chem, 2018)
